Assay [1] in a line: reduced viability of SK-BR-3 breast cancer cells – cell-based, 24 h, human, pilot screen (AID 572;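 active = viability at or below 10% of carrier control in both of two separate runs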;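 note: compound exposure lasted between 18 and 24 h rather than exactly 24 h; 100% = carrier-treated control wells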). The note with it: SK-BR-3 viability, CellTiter-Glo luminescence, at 10 µM, stronger effect = lower value. (Cellular ATP, detected with luciferase, serves as a proxy for viable cell number.)
Assay [2] is described as follows: HUVEC growth inhibition – cell-based, human, primary screen (AID 575;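 active = viability at or below 30% in both replicate assays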;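 note: 100% = median of untreated cell wells with 0.1% DMSO on each plate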). The note with it: HUVEC proliferation, CellTiter-Glo luminescence, 72 h; at 10 µM; stronger effect = lower value. A digest of the protocol: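 Test system: primary human umbilical vein endothelial cells. Quantity: 1250 cells/well. Compound: single 10 µM dose, 0.1% DMSO, from 5x medium stock. Timing: 72 h treatment at 37 °C. Detection: ATP-based CellTiter-Glo luminescent read. Benchmarks: vehicle and MePR control wells. Format: 384-well plates coated with collagen.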

A short description of assay [3]: H69AR cell proliferation blockers – human, duplicate replicates, primary screen (AID 580).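 Note: 100% = mean luminescence of untreated wells and 0% = no signal.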 The note with it: H69AR lung tumor cells viability, ATP luminescence, 72 h; at 10 µM; stronger effect = lower value.
A short description of assay [4]: MRP1 drug-resistance reversers in H69AR cells – cell-based, doxorubicin co-treatment, pilot screen (AID 601;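 active = viability loss from added drug above about 55%, and viability with drug at most 40%, in both replicates, limit read from the data, passing the limit was not always enough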). The settings on record: CellTiter-Glo, 72 h, at 10 µM; for differential viability (reversal): stronger effect = higher value.
Assay [5] can be described thus: yeast transport mutant growth inhibition pilot in 384-well plates, post-Golgi transport modulator project (AID 636; in the data active = inhibition above about 31%). The settings on record: absorbance 615 nm, about 18 h, stronger effect = higher value.
Assay [6] in a line: growth suppression of yeast trafficking mutant, preliminary HTS, modulators of trafficking downstream of Golgi apparatus project, 1536-format plate, OD 615 nm (AID 637; in the data active = inhibition above about 30%). The settings on record: yeast transport mutant growth, absorbance 615 nm, 18 h; stronger effect = higher value.
The mark [7] stands for this setting: H69AR cells + 2 uM doxorubicin, measured here: viability with 2 uM doxorubicin, stronger effect = lower value.
The mark [8] stands for this setting: H69AR cells, compound alone cytotoxicity.

SMILES strings stand for the structures. Active and inactive are the calls of the source.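 Rule for the calls, unless noted: active = viability at or under a set limit in both replicates, limit being median viability minus 3 SD (cut at about 48% in these data, passing the limit was not always enough); inconclusive = at or under the limit in just one replicate; inactive = at or above the limit in both replicates.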

A word on the viability: it is a read-out of living cells in per cent, often relative to untreated cells. Usually inhibition stands for the change of the read-out against control, counted positive when it falls. Take `O=C(COC(=O)c1cccc(S(=O)(=O)N2CCc3ccccc32)c1)NC1CCS(=O)(=O)C1` (configuration not stated): the viability in assay [1] was 90% (inactive); in assay [2], 114% (inactive); in assay [3], 102% (inactive); in assay [4] (setting [7]), 101%; in assay [4] (setting [8]), 102%. In addition, in assay [4] (H69AR cells + 2 uM doxorubicin), the differential viability (reversal) is 0.47% (inactive). The inhibition in assay [5] was -4.05% (inactive); in assay [6], -7.64% (inactive).
On to `CCOC(=O)c1sc2cccc(F)c2c1N`, for which the viability is 105% (inactive) in assay [1]; 80.8% (inactive) in assay [2]; 88.1% (inactive) in assay [3]; 82.5% in assay [4] (setting [7]); 88.1% in assay [4] (setting [8]). Further, in assay [4] (H69AR cells + 2 uM doxorubicin), the differential viability (reversal) was 5.58% (inactive). The inhibition in assay [5] is -5.45% (inactive); in assay [6] it was 6.07% (inactive).
As to `CCC[C@@H]1C[C@@H](C(=O)N[C@H]([C@@H](C)O)[C@H]2O[C@H](SC)[C@H](O)[C@@H](O)C2O)N(C)C1` (some centres not stated), the viability in assay [1] is 128% (inactive); in assay [2] it was 94.7% (inactive); in assay [3], 89.7% (inactive); in assay [4] (setting [7]) it was 80%; in assay [4] (setting [8]) it was 89.7%. Besides, in assay [4] (H69AR cells + 2 uM doxorubicin), the differential viability (reversal) is 9.67% (inactive). For the same compound, the figures for the inhibition in assay [5] and in assay [6] were 0.52% (inactive) and 15.7% (inactive), respectively.
Turning to `O=C(CN1C(=O)c2ccccc2S1(=O)=O)Nc1ccc(S(=O)(=O)N2CCCCCC2)cc1`, the viability is 110% (inactive) in assay [1]; 81.4% (inactive) in assay [2]; 103% (inactive) in assay [3]; 89.3% in assay [4] (setting [7]); 103% in assay [4] (setting [8]). Besides, the differential viability (reversal) in assay [4] (H69AR cells + 2 uM doxorubicin) is 14.2% (inactive). For the same compound, the inhibition was 5.48% (inactive) in assay [5] and -1.45% (inactive) in assay [6].
On to `O=C(Nc1cccnc1)Nc1ccc(F)c(Cl)c1`, for which the viability in assay [1] was 82% (inactive); in assay [2], 86.6% (inactive); in assay [3], 105% (inactive); in assay [4] (setting [7]) it was 100%; in assay [4] (setting [8]), 105%. In addition, in assay [4] (H69AR cells + 2 uM doxorubicin), the differential viability (reversal) is 4.77% (inactive). The figures for the inhibition in assay [5] and in assay [6] were -2.19% (inactive) and 12% (inactive), respectively.
In the case of `Cc1ccc(Nc2nc(Oc3ccc(=O)[nH]n3)nc(N(C)C)n2)cc1`, the viability in assay [1] is 81% (inactive); in assay [2], 101% (inactive); in assay [3], 94% (inactive); in assay [4] (setting [7]), 77.9%; in assay [4] (setting [8]), 94%. Moreover, in assay [4] (H69AR cells + 2 uM doxorubicin), the differential viability (reversal) was 16.1% (inactive). For the same compound, the inhibition in assay [5] is -3.7% (inactive); in assay [6], 1.94% (inactive).
As to `N#Cc1ccc(CSc2nnc(-c3cccs3)n2-c2ccccc2)cc1`, the viability in assay [1] is 78% (inactive); in assay [2], 78% (inactive); in assay [3], 78% (inactive); in assay [4] (setting [7]), 44%; in assay [4] (setting [8]) it was 78%. Moreover, in assay [4] (H69AR cells + 2 uM doxorubicin), the differential viability (reversal) is 34.1% (inactive). Also, the inhibition in assay [5] is -0.82% (inactive); in assay [6], -7.1% (inactive).
Consider `CCOC(=O)c1cc(CC)sc1NC(=O)COC`, for which the viability was 104% (inactive) in assay [1]; 89.4% (inactive) in assay [2]; 88.8% (inactive) in assay [3]; 86.2% in assay [4] (setting [7]); 88.8% in assay [4] (setting [8]). The differential viability (reversal) in assay [4] (H69AR cells + 2 uM doxorubicin) is 2.66% (inactive). The inhibition was -7.07% (inactive) in assay [5] and 0.18% (inactive) in assay [6].
`O=C(CSc1nnc(COc2ccc(Cl)cc2)o1)OC1CCCCC1`: the viability was 106% (inactive) in assay [1]; 95.5% (inactive) in assay [2]; 102% (inactive) in assay [3]; 95.9% in assay [4] (setting [7]); 102% in assay [4] (setting [8]). Besides, the differential viability (reversal) in assay [4] (H69AR cells + 2 uM doxorubicin) was 6.06% (inactive). For the same compound, the inhibition in assay [5] was 4.66% (inactive); in assay [6], -3.87% (inactive).
As for `CCC(c1nnc(SCC(=O)Nc2ccc(C(=O)Nc3ccccc3OC)cc2)o1)N(C)C` (configuration not stated), the viability is 65% (inactive) in assay [1]; 96.7% (inactive) in assay [2]; 107% (inactive) in assay [3]; 99% in assay [4] (setting [7]); 107% in assay [4] (setting [8]). In assay [4] (H69AR cells + 2 uM doxorubicin), the differential viability (reversal) was 7.67% (inactive). Also, the inhibition in assay [5] was -6.3% (inactive); in assay [6], -2.18% (inactive).
`COc1cc2c(cc1OC)CN(C(=O)COc1ccc(C)c(C)c1)CC2`: the viability in assay [1] was 94% (inactive); in assay [2], 91.4% (inactive); in assay [3] it was 83.9% (inactive); in assay [4] (setting [7]), 89.5%; in assay [4] (setting [8]) it was 83.9%. Further, in assay [4] (H69AR cells + 2 uM doxorubicin), the differential viability (reversal) was -5.58% (inactive). The results for the inhibition in assay [5] and in assay [6] were -7.95% (inactive) and 1.29% (inactive), respectively.
In the case of `O=C(NC1CCS(=O)(=O)C1)OC1CCCCC1` (configuration not stated), the viability in assay [1] was 75% (inactive); in assay [2], 111% (inactive); in assay [3], 93.4% (inactive); in assay [4] (setting [7]), 104%; in assay [4] (setting [8]), 93.4%. The differential viability (reversal) in assay [4] (H69AR cells + 2 uM doxorubicin) is -10.9% (inactive). The inhibition in assay [5] was -0.82% (inactive); in assay [6] it was 1.82% (inactive).
As to `CNC(=O)CSc1nc2c(c(=O)n(C)c(=O)n2C)n1Cc1ccc(C)cc1`, the viability in assay [1] was 100% (inactive); in assay [2] it was 92.4% (inactive); in assay [3], 96.2% (inactive); in assay [4] (setting [7]), 79.9%; in assay [4] (setting [8]), 96.2%. The differential viability (reversal) in assay [4] (H69AR cells + 2 uM doxorubicin) is 16.2% (inactive). Moreover, the inhibition in assay [5] is -2% (inactive); in assay [6], -7.45% (inactive).
Turning to `Cc1csc(SCCn2c(N3CCCC3)nc3c2c(=O)[nH]c(=O)n3C)n1`, the viability in assay [1] was 94% (inactive); in assay [2], 105% (inactive); in assay [3], 100% (inactive); in assay [4] (setting [7]), 105%; in assay [4] (setting [8]) it was 100%. Moreover, in assay [4] (H69AR cells + 2 uM doxorubicin), the differential viability (reversal) was -4.86% (inactive). The inhibition was -1.49% (inactive) in assay [5] and -2.55% (inactive) in assay [6].
As to `CC1(C)S[C@@H]2[C@H](NC(=O)C(C(=O)O)c3ccccc3)C(=O)N2[C@H]1C(=O)O` (some centres not stated), the viability in assay [1] was 87% (inactive); in assay [2], 73.9% (inactive); in assay [3] it was 107% (inactive); in assay [4] (setting [7]), 103%; in assay [4] (setting [8]), 107%. Also, the differential viability (reversal) in assay [4] (H69AR cells + 2 uM doxorubicin) was 3.92% (inactive). Further, the values for the inhibition in assay [5] and in assay [6] were -1.43% (inactive) and -2.67% (inactive), respectively.
As for `CC(C)CN(C(=O)c1ccc(=O)n(C)n1)c1nc2ccccc2s1`, the viability in assay [1] is 94% (inactive); in assay [2], 107% (inactive); in assay [3], 90.2% (inactive); in assay [4] (setting [7]), 85.2%; in assay [4] (setting [8]) it was 90.2%. In assay [4] (H69AR cells + 2 uM doxorubicin), the differential viability (reversal) is 4.96% (inactive). Further, the inhibition in assay [5] was -1.08% (inactive); in assay [6], 1.09% (inactive).
Consider `CCOC(=O)Cc1cc(=O)n2[nH]c(C)c(-c3ccc(OC)cc3)c2n1`, for which the viability in assay [1] was 103% (inactive); in assay [2], 56.1% (inactive); in assay [3] it was 92.6% (inactive); in assay [4] (setting [7]) it was 83.1%; in assay [4] (setting [8]), 92.6%. Further, in assay [4] (H69AR cells + 2 uM doxorubicin), the differential viability (reversal) was 9.51% (inactive). For the same compound, the inhibition is -4.34% (inactive) in assay [5] and -1% (inactive) in assay [6].
`N#CCC(=O)Nc1ncn(Cc2ccccc2Cl)n1`: the viability was 95% (inactive) in assay [1]; 105% (inactive) in assay [2]; 95.2% (inactive) in assay [3]; 106% in assay [4] (setting [7]); 95.2% in assay [4] (setting [8]). In assay [4] (H69AR cells + 2 uM doxorubicin), the differential viability (reversal) was -10.4% (inactive). In addition, the results for the inhibition in assay [5] and in assay [6] were -4.52% (inactive) and 3.82% (inactive), respectively.
For `COc1cc(C2N=C(c3ccccc3)NO2)cc(Br)c1O` (configuration not stated), the viability was 90% (inactive) in assay [1]; 87.5% (inactive) in assay [2]; 84.8% (inactive) in assay [3]; 89% in assay [4] (setting [7]); 84.8% in assay [4] (setting [8]). Also, in assay [4] (H69AR cells + 2 uM doxorubicin), the differential viability (reversal) was -4.25% (inactive). Also, the inhibition in assay [5] was -3.12% (inactive); in assay [6], -10% (inactive).

Values taken from PubChem BioAssay.
